Screens (PubChem BioAssay)
The entries come from a sample that favours hits as a whole.
HUVEC prolif 384: human endothelial cell proliferation inhibition; 86,000 tested, 1.1% active; viability, % at 10 µM (by protocol); HUVEC proliferation, CellTiter-Glo luminescence, 72 h; hits give low values;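 active = viability at or below 30%; inactive = viability above 30%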;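 also: 100% = median luminescence of DMSO-only cell control wells on each plate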
Lung fibro prol: blocks proliferation of human lung fibroblasts; LL 47 human lung fibroblast viability, ATP luminescence; hits give low values; viability, % at 10 µM; 85,000 tested, 1.1% active; AID 719;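 active = viability at or below 50% in the single dose screen; inactive = viability above 50%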;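 also: compound exposure lasted 72 h before the ATP readout; 100% = median luminescence of untreated cell-only wells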
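Test system: LL 47 human lung fibroblasts / Incubation: 72 h compound exposure at 37 °C after overnight plating / Technique: luminescent ATP detection, CellTiter-Glo / Compound dosing: 0.1% DMSO in all compound wells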
HCT116 bCat-KO: beta-catenin-lacking colon tumor cell growth suppression; viability, % at 10 µM; HCT116 beta-catenin knockout viability, CellTiter-Glo, 60 h; hits give low values; 140,000 tested, 1.5% active; AID 818;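 active = viability at or under a set limit, the compound median less 4 SD, cut at about 6% in these data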;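 also: 0% = Hyamine 1622 control at 20 µM and 100% = untreated cell control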
HCT116 PTEN-null: growth suppressors of cells with PTEN tumor suppressor deletion; HCT116 PTEN-null viability, CellTiter-Glo, 60 h; hits give low values; viability, % at 10 µM; 140,000 tested, 1.2% active;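 active = viability at or below a set limit, 4 SD under the median of all tested compounds, cut at about 3.7% in these data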;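 also: PTEN knockout HCT116 line with beta catenin targeted HCT116 as companion control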
H69AR inhibit: blocks growth of human H69AR lung tumor cells. H69AR lung tumor viability, ATP luminescence, 72 h; hits give low values. AID 598. viability, % at 10 µM. 85,000 tested, 6% active;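 active = viability at or below 40%; inactive = viability above 40%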;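 also: multidrug resistant small cell line overexpressing MRP-1 efflux transporter; 100% = mean luminescence of untreated control wells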
Starred values were filed as active, the others as inactive; . = not tested or not shown.

SMILES	HUVEC prolif 384	Lung fibro prol	HCT116 bCat-KO	HCT116 PTEN-null	H69AR inhibit
CCOc1ccc(S(=O)(=O)N2CCN(c3ccccc3)CC2)c2cccnc12	104	92	86	85	54
O=c1c(/C=C(\O)c2ccccc2)nc2ccccc2n1-c1ccccc1	112	104	85	77	39*
Cc1ccc(-c2nnc(SCC(=O)Nc3ccccc3F)o2)cc1	70	49*	38	42	64
COc1ccc(NC(=O)CN2CCN(CC(=O)Nc3ccc4c(c3)OCO4)CC2)cc1	96	92	100	105	96
COc1cc(N2CCCC2)c(OC)cc1/C=C(/C#N)c1cccc(F)c1	95	88	72	68	25*
O=C(COc1ccc(Cl)cc1Cl)Nc1ccccn1	45	48*	72	58	54
O=C(OCC#CCSc1nnc(-c2ccccc2)o1)c1cccs1	87	97	90	81	87
CCn1c(Sc2nc(C)nc3scc(-c4cccs4)c23)n[nH]c1=O	81	63	26	23	2.8*
O=C(Nc1ccc(Cl)c(Cl)c1)C1=Cc2ccccc2OC1	35	92	2.6*	2.6*	16*
Cc1ccc(-c2nn(CC(=O)NCc3ccco3)c(=O)c3ccccc23)cc1	81	63	5.2*	7	22*
O=[N+]([O-])c1ccc(NC(=S)N2CCc3ccccc3C2)cc1	.	.	79	79	.
Cc1cccc(-n2ccnc2SCC(=O)Nc2nccs2)c1C	97	77	93	94	82
Cc1ccsc1/C=C/C1=Cc2c(sc(NC(=O)CSc3n[nH]c(N)n3)c2C#N)C(C)(C)C1	15*	89	75	74	1.7*
O=C(CSc1nc2ccc(NC(=O)CSc3nnnn3-c3ccccc3)cc2s1)Nc1ccccc1	.	.	56	64	.
Cc1nn(-c2ccccc2)c2sc(C(=O)NC3CC3)cc12	91	90	83	84	95
CCN1c2ccccc2NC2N=C(OC)C(c3ccccc3)C21 (centres undefined)	2.1*	7.0*	1.9*	1.7*	1.4*
CC(C)OCCCNC(=O)CCC(=O)NNc1nc2ccccc2c2nc(-c3ccccc3)nn12	.	.	61	75	.
Cc1ccc(S(=O)(=O)N(C)C)cc1-n1c(SCC(=O)Nc2ccc(F)c(F)c2F)nc2ccccc2c1=O	.	.	70	60	.
Cc1[nH][nH]c(=O)c1C(c1cc([N+](=O)[O-])ccc1O)c1c(C)[nH][nH]c1=O	.	.	91	85	.
O=C1[C@H]2[C@H]3[C@H](O)[C@H](O)C/C(=N\OC[C@@H](O)COCc4ccco4)[C@@H]3CC[C@H]2C(=O)N1c1ccc(F)cc1F	.	.	0.3*	79	.
COc1cc(OC)c2nc(C)c3c(c2c1)N(c1ccc(O)cc1)CC3	.	.	4.5*	5	.
CC(=O)Oc1c(C)cc(Cl)cc1C(=O)Nc1ccc([N+](=O)[O-])cc1Cl	.	.	1.1*	1.8*	.
CCN(CC)CCNC(=O)c1c(O)c2cccc3c2n(c1=O)CCC3	103	93	104	104	31*
CCN(CC)S(=O)(=O)c1ccc(-c2nnc(SCc3nnc(-c4ccccc4)o3)o2)cc1	53	69	22	8	20*
O=C(Nc1cccc(-c2nc3ccccc3o2)c1)c1ccc(N2C(=O)C3C4C=CC(C4)C3C2=O)cc1 (centres undefined)	58	73	53	47	39*
SMILES	HUVEC prolif 384	Lung fibro prol	HCT116 bCat-KO	HCT116 PTEN-null	H69AR inhibit
O=C(CCl)N1N=C(c2ccco2)CC1c1cccs1 (centres undefined)	.	.	3.2*	1.9*	.
Cc1ccc(-c2[nH]nc(N)c2N=Nc2ccccc2C)cc1	.	.	3.1*	5	.
Cc1[nH]c2ccccc2c1Cc1nnc(SCCC#N)o1	97	105	86	87	96
CCOC(=O)c1c(-c2ccc(OC)cc2)csc1/N=C/C1=C(O)CCCC1=O	.	.	93	102	.
[O-][n+]1onc2c1CCc1c-2nn(-c2ccccc2Cl)[n+]1[O-]	63	56	2.5*	2.0*	.
Cc1ccc2[nH]c3c(N4CCN(Cc5ccc6c(c5)OCO6)CC4)ncnc3c2c1	41	93	11	11	54
COc1cc(CNCCc2c[nH]c3ccccc23)ccc1OCc1ccc(F)cc1	.	.	1.5*	2.0*	.
CCOc1cc2[nH]c(=S)n(CCN3CCC(C)CC3)c(=O)c2cc1OCC	96	101	60	64	58
CCOc1ccccc1C(=O)Nc1cc(Cl)ccc1O	50	99	57	66	30*
CC1=NNC(=O)/C1=C\c1cn(-c2ccccc2)nc1-c1ccc(Cl)cc1	.	.	1.4*	1.4*	.
COc1cc(/C=C2/CCc3ccccc3C2=O)cc(OC)c1OC	.	.	10	4	.
COc1ccccc1C(=O)N(NC(=O)Oc1ccccc1)C(C)(C)C	.	.	96	105	.
Cc1ccc(-n2c(SCC(=O)Nc3ccc4c(c3)OCCO4)nnc2-c2ccco2)cc1	57	43*	91	92	14*
Cc1ccc(C(=O)Nc2ncc(Cc3ccc(F)cc3)s2)o1	30*	92	89	88	89
O=C(CSc1nc(-c2ccco2)cc(C(F)(F)F)n1)Nc1ccc2c(c1)OCO2	68	90	68	64	24*
COc1cc(C(=O)Nc2cccc(-c3nc4cc(C)cc(C)c4o3)c2)cc(OC)c1OC	.	.	98	90	.
Cc1cccc(C(=O)NC(=S)NNC(=O)c2ccccc2Cl)c1	.	.	73	72	.
COCC(=O)Nc1cc(C)c2c(=O)oc3ccccc3c2n1	88	96	.	.	84
O=C(NCCN1CCOCC1)NC1(C(F)(F)F)Oc2ccc(Cl)cc2O1 (centres undefined)	.	.	24	31	.
O=C(COC(=O)Cc1c(Cl)cccc1Cl)Nc1ccc(OC(F)(F)F)cc1	.	.	91	91	.
Cc1ccc(NC(=O)c2cc(-c3cccs3)on2)cc1	106	110	100	100	95
COc1ccc(CCNC(=O)CSc2nnc(-c3ccc(F)cc3)c3ccccc23)cc1OC	.	.	85	94	.
O=C(/C=C/c1cccc(Cl)c1)c1nc2ccccc2[nH]1	.	.	0.7*	1.0*	.
COc1ccccc1Nc1nc(N)nc(CSC(=S)N2CCCCC2C)n1 (centres undefined)	.	.	91	90	.
CCc1nc(SCC(=O)N2CCC(C)CC2)c2c(=O)n(C)c(=O)n(C)c2n1	86	103	79	83	90
O=C(/C=C/c1cn(CC(O)CN2CCCCC2)c2ccccc12)c1cccs1 (centres undefined)	.	.	2.7*	5	.
Cc1cc(Br)c(OCc2ccc(C(=O)N/N=C3\CC4CC=CC34)cc2)c(Br)c1 (centres undefined)	.	.	90	83	.
